The nature of assay [1]: Her2 expression decrease, cell viability multiplex – SKBR3 breast tumor cells, AlphaScreen, ATP viability, primary screen (AID 461).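 For Her2 level: lower value means less Her2 protein in the cells.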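 For viability: percent of carrier control wells set as 100% viability.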 To be noted: SKBR3 Her2 protein level, 18-24 h, measured here: SKBR3 viability, ATP luminescence, at 10 µM.
Assay [2] has as its target Receptor tyrosine-protein kinase erbB-2 (Homo sapiens) (UniProt P04626). Described as above. The following applies: 18-24 h, at 10 µM, stronger effect = lower value.
Assay [3] is described as follows: reduced viability of SK-BR-3 breast cancer cells – cell-based, 24 h, human, pilot screen (AID 572;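 active = viability at or below 10% of carrier control in both of two separate runs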;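 note: compound exposure lasted between 18 and 24 h rather than exactly 24 h; 100% = carrier-treated control wells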). To be noted: SK-BR-3 viability, CellTiter-Glo luminescence, at 10 µM, stronger effect = lower value. (Cellular ATP, detected with luciferase, serves as a proxy for viable cell number.)
Assay [4] is described as follows: HUVEC growth inhibition – cell-based, human, primary screen (AID 575;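 active = viability at or below 30% in both replicate assays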;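 note: 100% = median of untreated cell wells with 0.1% DMSO on each plate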). To be noted: HUVEC proliferation, CellTiter-Glo luminescence, 72 h; at 10 µM; stronger effect = lower value. In a few lines:
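Timing: 72 h treatment at 37 °C; material: HUVEC primary cells; technique: CellTiter-Glo luminescence measuring cellular ATP; controls: vehicle and MePR control wells; measure: percent of median DMSO-control luminescence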

A short description of assay [5]: H69AR cell proliferation blockers – human, duplicate replicates, primary screen (AID 580;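 active = viability at or under a set limit in both replicates, limit being median viability minus 3 SD, cut at about 48% in these data, passing the limit was not always enough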;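 note: 100% = mean luminescence of untreated wells and 0% = no signal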). The following applies: H69AR lung tumor cells viability, ATP luminescence, 72 h; at 10 µM; stronger effect = lower value.
A short description of assay [6]: MRP1 drug-resistance reversers in H69AR cells – cell-based, doxorubicin co-treatment, pilot screen (AID 601;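 active = viability loss from added drug above about 55%, and viability with drug at most 40%, in both replicates, limit read from the data, passing the limit was not always enough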). To be noted: CellTiter-Glo, 72 h, at 10 µM; for differential viability (reversal): stronger effect = higher value.
The nature of assay [7]: yeast transport mutant growth inhibition pilot in 384-well plates, post-Golgi transport modulator project (AID 636; in the data active = inhibition above about 31%). The following applies: absorbance 615 nm, about 18 h, stronger effect = higher value.
The nature of assay [8]: growth suppression of yeast trafficking mutant, preliminary HTS, modulators of trafficking downstream of Golgi apparatus project, 1536-format plate, OD 615 nm (AID 637; in the data active = inhibition above about 30%). The following applies: yeast transport mutant growth, absorbance 615 nm, 18 h; stronger effect = higher value.
[9] abbreviates: H69AR cells + 2 uM doxorubicin, measured here: viability with 2 uM doxorubicin, stronger effect = lower value.
The mark [10] stands for this setting: H69AR cells, compound alone cytotoxicity.

Active and inactive are the calls of the source.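 Rule for the calls, unless noted: active = Her2 level under about 52% in both replicate screens, with viability over 70% of control (limit read from the data); inconclusive = Her2 under the limit in one screen only, or viability under 70%; inactive = Her2 level above the set limit.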

The term viability denotes a read-out of living cells in per cent, often relative to untreated cells. For orientation: inhibition means the drop in the measured response relative to a control, in per cent.

Receptor tyrosine-protein kinase erbB-2 (Homo sapiens), sequence (P04626 whole entry, looked up): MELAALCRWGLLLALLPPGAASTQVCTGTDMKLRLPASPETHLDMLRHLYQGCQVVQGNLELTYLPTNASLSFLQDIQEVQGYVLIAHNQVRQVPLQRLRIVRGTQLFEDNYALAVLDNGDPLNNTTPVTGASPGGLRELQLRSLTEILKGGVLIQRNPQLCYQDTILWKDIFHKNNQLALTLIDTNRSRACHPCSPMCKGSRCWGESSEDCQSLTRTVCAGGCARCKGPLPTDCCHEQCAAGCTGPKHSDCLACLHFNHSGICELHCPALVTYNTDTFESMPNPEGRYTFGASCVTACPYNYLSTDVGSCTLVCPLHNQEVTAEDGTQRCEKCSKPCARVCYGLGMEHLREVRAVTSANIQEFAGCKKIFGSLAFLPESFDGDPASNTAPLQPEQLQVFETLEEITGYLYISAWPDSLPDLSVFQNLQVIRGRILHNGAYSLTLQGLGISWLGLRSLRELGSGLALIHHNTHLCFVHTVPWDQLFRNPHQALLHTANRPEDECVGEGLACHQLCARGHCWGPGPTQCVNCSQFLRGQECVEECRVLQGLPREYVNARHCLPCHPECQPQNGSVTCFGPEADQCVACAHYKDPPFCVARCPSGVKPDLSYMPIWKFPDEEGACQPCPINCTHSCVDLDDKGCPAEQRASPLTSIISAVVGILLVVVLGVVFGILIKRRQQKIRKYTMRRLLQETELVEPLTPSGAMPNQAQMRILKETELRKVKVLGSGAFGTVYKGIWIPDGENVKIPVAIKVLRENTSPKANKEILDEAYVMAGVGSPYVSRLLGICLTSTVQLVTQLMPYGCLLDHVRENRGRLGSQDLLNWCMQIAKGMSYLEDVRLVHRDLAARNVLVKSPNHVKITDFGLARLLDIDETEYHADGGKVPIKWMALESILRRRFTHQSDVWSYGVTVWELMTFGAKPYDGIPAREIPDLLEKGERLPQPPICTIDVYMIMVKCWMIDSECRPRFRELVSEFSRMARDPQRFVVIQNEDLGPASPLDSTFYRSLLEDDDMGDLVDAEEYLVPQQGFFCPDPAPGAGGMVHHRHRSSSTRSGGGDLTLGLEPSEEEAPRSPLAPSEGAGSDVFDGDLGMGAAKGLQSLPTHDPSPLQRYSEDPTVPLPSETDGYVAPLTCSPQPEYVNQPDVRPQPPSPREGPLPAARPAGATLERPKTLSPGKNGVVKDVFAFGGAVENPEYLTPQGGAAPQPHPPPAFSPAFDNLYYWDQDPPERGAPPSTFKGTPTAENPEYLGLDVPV

Turning to `Cc1noc(C)c1CSc1nnc(-c2ccncc2)n1-c1cccc(Cl)c1C`, the viability was 81.5% in assay [1]; 81.5% (inactive) in assay [3]; 81% (inactive) in assay [4]; 88.4% (inactive) in assay [5]; 86% in assay [6] (setting [9]); 88.4% in assay [6] (setting [10]). Also, in assay [2], the Her2 level was 93.5% (inactive). The differential viability (reversal) in assay [6] (H69AR cells + 2 uM doxorubicin) is 2.37% (inactive). In addition, the inhibition in assay [7] was -3.42% (inactive); in assay [8] it was -8.25% (inactive).
Turning to `Cn1c(SCc2nnc3n2CCCCC3)nc2ccccc21`, the viability was 103% in assay [1]; 103% (inactive) in assay [3]; 98.3% (inactive) in assay [4]; 98.2% (inactive) in assay [5]; 94% in assay [6] (setting [9]); 98.2% in assay [6] (setting [10]). The Her2 level in assay [2] is 98.5% (inactive). In addition, the differential viability (reversal) in assay [6] (H69AR cells + 2 uM doxorubicin) is 4.2% (inactive). Besides, the inhibition in assay [7] was -6.67% (inactive); in assay [8] it was 2.54% (inactive).
In the case of `CC(C)OC(=O)CSc1nnc(-c2ccco2)n1N`, the viability in assay [1] is 99.5%; in assay [3], 99.5% (inactive); in assay [4], 90.4% (inactive); in assay [5], 107% (inactive); in assay [6] (setting [9]), 93.2%; in assay [6] (setting [10]), 107%. Moreover, in assay [2], the Her2 level was 112% (inactive). Moreover, the differential viability (reversal) in assay [6] (H69AR cells + 2 uM doxorubicin) is 14% (inactive). Moreover, the values for the inhibition in assay [7] and in assay [8] were -5% (inactive) and -5.33% (inactive), respectively.
Take `COc1ccc(S(=O)(=O)N2CCN(CC(=O)Nc3ccc(C)c(F)c3)CC2)cc1`: the viability is 89.5% in assay [1]; 89.5% (inactive) in assay [3]; 86.4% (inactive) in assay [4]; 25.5% (active) in assay [5]; 51.4% in assay [6] (setting [9]); 25.5% in assay [6] (setting [10]). In assay [2], the Her2 level is 93.5% (inactive). In assay [6] (H69AR cells + 2 uM doxorubicin), the differential viability (reversal) was -25.9% (inactive). In addition, the inhibition is -5.2% (inactive) in assay [7] and -1.94% (inactive) in assay [8].
As to `CCCn1c2ccccc2c2nnc(SCC(=O)OCC)nc21`, the viability in assay [1] was 95%; in assay [3] it was 95% (inactive); in assay [4], 88.8% (inactive); in assay [5], 91.2% (inactive); in assay [6] (setting [9]) it was 80.2%; in assay [6] (setting [10]), 91.2%. Besides, the Her2 level in assay [2] was 78.5% (inactive). In addition, the differential viability (reversal) in assay [6] (H69AR cells + 2 uM doxorubicin) is 11% (inactive). The inhibition in assay [7] is -0.66% (inactive); in assay [8], 3.64% (inactive).
On to `Cc1noc(C)c1COc1cccc(C(=O)Nc2ccc(C#N)cc2)c1`, for which the viability in assay [1] is 96%; in assay [3] it was 96% (inactive); in assay [4], 68% (inactive); in assay [5] it was 68.9% (inactive); in assay [6] (setting [9]) it was 79.6%; in assay [6] (setting [10]), 68.9%. In addition, the Her2 level in assay [2] was 90% (inactive). In addition, the differential viability (reversal) in assay [6] (H69AR cells + 2 uM doxorubicin) is -10.6% (inactive). Moreover, the inhibition was -2.99% (inactive) in assay [7] and -6.67% (inactive) in assay [8].
For the molecule `CSc1nc(=NC(C)=O)ss1`, the viability in assay [1] is 122%; in assay [3], 122% (inactive); in assay [4], 84.7% (inactive); in assay [5], 71.8% (inactive); in assay [6] (setting [9]), 91.8%; in assay [6] (setting [10]) it was 71.8%. In addition, the Her2 level in assay [2] is 88.5% (inactive). The differential viability (reversal) in assay [6] (H69AR cells + 2 uM doxorubicin) was -20% (inactive). The inhibition in assay [7] was -6.8% (inactive); in assay [8], -10% (inactive).
On to `Cc1cc2ncn(C(=O)c3c(-c4ccccc4)noc3C)c2cc1C`, for which the viability in assay [1] is 102%; in assay [3], 102% (inactive); in assay [4] it was 76.8% (inactive); in assay [5], 81.8% (inactive); in assay [6] (setting [9]), 77.7%; in assay [6] (setting [10]) it was 81.8%. In assay [2], the Her2 level was 110% (inactive). Besides, the differential viability (reversal) in assay [6] (H69AR cells + 2 uM doxorubicin) was 4.1% (inactive). For the same molecule, the inhibition in assay [7] is 0.13% (inactive); in assay [8], -6.23% (inactive).
In the case of `O=C(O)[C@@H]1CCCN1c1ncnc2sc3c(c12)CCC3`, the viability is 128% in assay [1]; 128% (inactive) in assay [3]; 98.3% (inactive) in assay [4]; 106% (inactive) in assay [5]; 102% in assay [6] (setting [9]); 106% in assay [6] (setting [10]). Besides, in assay [2], the Her2 level was 100% (inactive). Besides, the differential viability (reversal) in assay [6] (H69AR cells + 2 uM doxorubicin) is 3.99% (inactive). In addition, the figures for the inhibition in assay [7] and in assay [8] were -6.8% (inactive) and 0.32% (inactive), respectively.
As to `Cc1ccc(NCC(O)C(O)C(O)CO)cc1C` (stereo not given), the viability in assay [1] was 113%; in assay [3], 113% (inactive); in assay [4] it was 93.4% (inactive); in assay [5], 94.3% (inactive); in assay [6] (setting [9]), 96.6%; in assay [6] (setting [10]), 94.3%. In addition, the Her2 level in assay [2] was 104% (inactive). Besides, the differential viability (reversal) in assay [6] (H69AR cells + 2 uM doxorubicin) is -2.34% (inactive). Also, the figures for the inhibition in assay [7] and in assay [8] were -6.93% (inactive) and -8.1% (inactive), respectively.
Regarding `CCc1cc2c(CN3CCN(CCO)CC3)cc(=O)oc2cc1O`, the viability in assay [1] is 106%; in assay [3], 106% (inactive); in assay [4], 90.4% (inactive); in assay [5], 92.6% (inactive); in assay [6] (setting [9]) it was 91.7%; in assay [6] (setting [10]), 92.6%. The Her2 level in assay [2] was 97% (inactive). Also, in assay [6] (H69AR cells + 2 uM doxorubicin), the differential viability (reversal) is 0.895% (inactive). For the same molecule, the inhibition is -2.53% (inactive) in assay [7] and 1.61% (inactive) in assay [8].
On to `CCCCP(=O)(CCCC)Cc1ccccc1O`, for which the viability was 99.5% in assay [1]; 99.5% (inactive) in assay [3]; 103% (inactive) in assay [4]; 97.1% (inactive) in assay [5]; 89.8% in assay [6] (setting [9]); 97.1% in assay [6] (setting [10]). In addition, the Her2 level in assay [2] is 104% (inactive). The differential viability (reversal) in assay [6] (H69AR cells + 2 uM doxorubicin) was 7.29% (inactive). Also, the inhibition in assay [7] is -5.32% (inactive); in assay [8] it was -6.07% (inactive).
For the molecule `CN(Cc1cccs1)C(=O)CCc1ccc(S(=O)(=O)N2CCOCC2)cc1`, the viability in assay [1] was 97.5%; in assay [3] it was 97.5% (inactive); in assay [4], 111% (inactive); in assay [5], 87.4% (inactive); in assay [6] (setting [9]), 97.6%; in assay [6] (setting [10]), 87.4%. Besides, the Her2 level in assay [2] is 116% (inactive). The differential viability (reversal) in assay [6] (H69AR cells + 2 uM doxorubicin) is -10.2% (inactive). In addition, the inhibition in assay [7] is -5.06% (inactive); in assay [8], -12.5% (inactive).
On to `N#C/C(C(=O)N1CCOCC1)=C1/SC(Cc2ccccc2)C(=O)N1c1ccccc1` (stereo not given), for which the viability is 92% in assay [1]; 92% (inactive) in assay [3]; 99.4% (inactive) in assay [4]; 98.4% (inactive) in assay [5]; 102% in assay [6] (setting [9]); 98.4% in assay [6] (setting [10]). The Her2 level in assay [2] is 90.5% (inactive). In addition, the differential viability (reversal) in assay [6] (H69AR cells + 2 uM doxorubicin) is -3.21% (inactive). The values for the inhibition in assay [7] and in assay [8] were -3.55% (inactive) and -4.91% (inactive), respectively.
`CCCCOc1ccc(-c2nnn(CC(=O)Nc3ncc(CC(=O)OCC)s3)n2)cc1`: the viability in assay [1] is 122%; in assay [3] it was 122% (inactive); in assay [4], 74.5% (inactive); in assay [5], 84% (inactive); in assay [6] (setting [9]), 88.4%; in assay [6] (setting [10]), 84%. The Her2 level in assay [2] is 100% (inactive). The differential viability (reversal) in assay [6] (H69AR cells + 2 uM doxorubicin) was -4.45% (inactive). Further, the inhibition is -7.11% (inactive) in assay [7] and -1.59% (inactive) in assay [8].

(Values after PubChem BioAssay.)
